How the values were obtained:
Type in all cases: cell-based
[1] = biological target: T1, RNA polymerase II (Mus musculus) (UniProt P08775+Q8CFI7+P97760+A0A3Q4L2S8+Q80UW8+P61219+P62488+Q923G2+P60898+O08740+Q63871+P62876); assay: Inhibition of RNA polymerase II in mouse B16-F1 migrating cells assessed as fold change in Ndrg1-RNA stability at 0.1 mM measured by ChIP-seq analysis relative to control cells
[2] = biological target: T1, RNA polymerase II (Mus musculus); assay: Inhibition of RNA polymerase II in mouse B16-F1 migrating cells assessed as fold change in Pgp-RNA stability at 0.1 mM measured by […] analysis relative to control cells
[3] = biological target: T1, RNA polymerase II (Mus musculus); assay: Inhibition of RNA polymerase II in mouse B16-F1 migrating cells assessed as fold change in Yes1-RNA stability at 0.1 mM measured by […] analysis relative to control cells
[4] = biological target: T1, RNA polymerase II (Mus musculus); assay: Inhibition of RNA polymerase II in mouse B16-F1 migrating cells assessed as fold change in Trpv2-RNA stability at 0.1 mM measured by […] analysis relative to control cells
[5] = biological target: T1, RNA polymerase II (Mus musculus); assay: Inhibition of RNA polymerase II in mouse B16-F1 migrating cells assessed as fold change in Galk1-RNA stability at 0.1 mM measured by ChIP-seq analysis relative to control cells
[6] = biological target: T1, RNA polymerase II (Mus musculus); assay: Inhibition of RNA polymerase II in mouse B16-F1 migrating cells assessed as fold change in Vegfa-RNA stability at 0.1 mM measured by […] analysis relative to control cells
[7] = biological target: T1, RNA polymerase II (Mus musculus); assay: Inhibition of RNA polymerase II in mouse B16-F1 migrating cells assessed as fold change in Vps72-RNA stability at 0.1 mM measured by […] analysis relative to control cells
[8] = biological target: T1, RNA polymerase II (Mus musculus); assay: Inhibition of RNA polymerase II in mouse B16-F1 migrating cells assessed as fold change in Nelfe-RNA stability at 0.1 mM measured by ChIP-seq analysis relative to control cells
[9] = biological target: T1, RNA polymerase II (Mus musculus); assay: Inhibition of RNA polymerase II in mouse B16-F1 migrating cells assessed as fold change in Calu-RNA stability at 0.1 mM measured by […] analysis relative to control cells
[10] = biological target: T1, RNA polymerase II (Mus musculus); assay: Inhibition of RNA polymerase II in mouse B16-F1 migrating cells assessed as fold change in Rassf2-RNA stability at 0.1 mM measured by […] analysis relative to control cells
[11] = biological target: T1, RNA polymerase II (Mus musculus); assay: Inhibition of RNA polymerase II in mouse B16-F1 migrating cells assessed as fold change in Pde12-RNA stability at 0.1 mM measured by […] analysis relative to control cells
[12] = biological target: T1, RNA polymerase II (Mus musculus); assay: Inhibition of RNA polymerase II in mouse B16-F1 migrating cells assessed as fold change in Alkbh8-RNA stability at 0.1 mM measured by […] analysis relative to control cells
[13] = biological target: T1, RNA polymerase II (Mus musculus); assay: Inhibition of RNA polymerase II in mouse B16-F1 migrating cells assessed as fold change in Fosb-RNA stability at 0.1 mM measured by ChIP-seq analysis relative to control cells
[14] = biological target: Histone-lysine N-methyltransferase EZH2 (Mus musculus) (UniProt Q61188); assay: Inhibition of EZH2 in mouse B16-F1 migrating cells assessed as fold change in H3K27me3-buffered regulated Rev3l-mRNA expression at 3 uM measured by ChIP-seq analysis relative to control cells
Sequence of Histone-lysine N-methyltransferase EZH2 (Mus musculus) (Q61188 whole entry): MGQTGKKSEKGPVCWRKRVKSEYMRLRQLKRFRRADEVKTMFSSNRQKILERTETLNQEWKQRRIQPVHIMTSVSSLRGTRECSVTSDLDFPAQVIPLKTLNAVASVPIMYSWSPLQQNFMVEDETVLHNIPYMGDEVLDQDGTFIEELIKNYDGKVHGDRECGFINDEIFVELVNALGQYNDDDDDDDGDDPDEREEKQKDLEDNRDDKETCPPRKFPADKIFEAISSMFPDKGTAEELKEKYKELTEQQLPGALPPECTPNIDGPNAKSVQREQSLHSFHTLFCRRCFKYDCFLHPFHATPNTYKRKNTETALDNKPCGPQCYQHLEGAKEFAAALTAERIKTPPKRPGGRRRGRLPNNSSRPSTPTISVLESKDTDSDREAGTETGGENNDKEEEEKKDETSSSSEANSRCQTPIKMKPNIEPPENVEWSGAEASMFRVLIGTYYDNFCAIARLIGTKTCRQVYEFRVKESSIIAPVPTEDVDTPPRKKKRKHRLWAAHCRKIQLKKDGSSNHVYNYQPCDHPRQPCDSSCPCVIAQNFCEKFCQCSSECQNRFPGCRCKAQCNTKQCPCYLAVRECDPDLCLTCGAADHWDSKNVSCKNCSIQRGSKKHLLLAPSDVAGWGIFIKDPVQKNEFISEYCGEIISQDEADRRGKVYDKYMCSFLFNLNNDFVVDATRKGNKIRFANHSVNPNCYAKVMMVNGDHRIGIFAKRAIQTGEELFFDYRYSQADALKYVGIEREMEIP
Method in brief: (§1)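 Confluent B16-F1 cells on fibronectin-coated plates, cultured at 37 °C and 7% CO2, were scratched at multiple sites to induce migration. They were then held 3 h in growth medium containing 3 µM GSK343, with the inhibitor added 3 h before lysis. Unscratched cells served as controls. Poly A mRNA was analysed by RNA-seq (n=3 GSK343, n=5 controls). Linear models removed batch effects, and buffered genes were those altered only under GSK343 (FDR <0.05, fold change >1.3).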

[15] = biological target: Histone-lysine N-methyltransferase EZH2 (Mus musculus) (UniProt Q61188); assay: Inhibition of EZH2 in mouse B16-F1 migrating cells assessed as fold change in H3K27me3-buffered regulated Aldoa-mRNA expression at 3 uM measured by […] analysis relative to control cells; method in brief: as §1
[16] = biological target: Histone-lysine N-methyltransferase EZH2 (Mus musculus) (UniProt Q61188); assay: Inhibition of EZH2 in mouse B16-F1 migrating cells assessed as fold change in H3K27me3-buffered regulated Rap2a-mRNA expression at 3 uM measured by […] analysis relative to control cells; method in brief: as §1
[17] = biological target: Histone-lysine N-methyltransferase EZH2 (Mus musculus) (UniProt Q61188); assay: Inhibition of EZH2 in mouse B16-F1 migrating cells assessed as fold change in H3K27me3-buffered regulated Rhobtb3-mRNA expression at 3 uM measured by […] analysis relative to control cells
Method in brief: (§2)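 Confluent B16-F1 cells on fibronectin-coated plates were scratched at multiple sites, washed once with DMEM and left to migrate 3 h in growth medium (37 °C, 7% CO2); unscratched cells served as control. GSK343 (3 µM) was added 3 h before lysis. Poly A mRNA was sequenced (RNA-seq), with 5 replicates for untreated and 3 for treated cells. Differential expression was called by linear model with batch correction, at FDR <0.05 and fold change ≥1.3.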

[18] = biological target: Histone-lysine N-methyltransferase EZH2 (Mus musculus) (UniProt Q61188); assay: Inhibition of EZH2 in mouse B16-F1 migrating cells assessed as fold change in H3K27me3-buffered regulated Hunk-mRNA expression at 3 uM measured by […] analysis relative to control cells; method in brief: as §1
[19] = biological target: Histone-lysine N-methyltransferase EZH2 (Mus musculus) (UniProt Q61188); assay: Inhibition of EZH2 in mouse B16-F1 migrating cells assessed as fold change in H3K27me3-dependent regulated Pxdc1-mRNA expression at 3 uM measured by […] analysis relative to control cells; method in brief: as §2
[20] = biological target: Histone-lysine N-methyltransferase EZH2 (Mus musculus) (UniProt Q61188); assay: Inhibition of EZH2 in mouse B16-F1 migrating cells assessed as fold change in H3K27me3-buffered regulated Kcnj14-mRNA expression at 3 uM measured by ChIP-seq analysis relative to control cells; method in brief: as §1
[21] = biological target: Histone-lysine N-methyltransferase EZH2 (Mus musculus) (UniProt Q61188); assay: Inhibition of EZH2 in mouse B16-F1 migrating cells assessed as fold change in H3K27me3-independent regulated Serpinb8-mRNA expression at 3 uM measured by […] analysis relative to control cells; method in brief: as §2
[22] = biological target: Histone-lysine N-methyltransferase EZH2 (Mus musculus) (UniProt Q61188); assay: Inhibition of EZH2 in mouse B16-F1 migrating cells assessed as fold change in H3K27me3-independent regulated Skil-mRNA expression at 3 uM measured by […] analysis relative to control cells; method in brief: as §2
[23] = biological target: Histone-lysine N-methyltransferase EZH2 (Mus musculus) (UniProt Q61188); assay: Inhibition of EZH2 in mouse B16-F1 migrating cells assessed as fold change in H3K27me3-buffered regulated Cmpk2-mRNA expression at 3 uM measured by ChIP-seq analysis relative to control cells; method in brief: as §1
[24] = biological target: Histone-lysine N-methyltransferase EZH2 (Mus musculus) (UniProt Q61188); assay: Inhibition of EZH2 in mouse B16-F1 migrating cells assessed as fold change in H3K27me3-buffered regulated Hdac10-mRNA expression at 3 uM measured by […] analysis relative to control cells; method in brief: as §1
[25] = biological target: Histone-lysine N-methyltransferase EZH2 (Mus musculus) (UniProt Q61188); assay: Inhibition of EZH2 in mouse B16-F1 migrating cells assessed as fold change in H3K27me3-buffered regulated Tet2-mRNA expression at 3 uM measured by ChIP-seq analysis relative to control cells; method in brief: as §2
[26] = biological target: Histone-lysine N-methyltransferase EZH2 (Mus musculus) (UniProt Q61188); assay: Inhibition of EZH2 in mouse B16-F1 migrating cells assessed as fold change in H3K27me3-buffered regulated Sltm-mRNA expression at 3 uM measured by ChIP-seq analysis relative to control cells; method in brief: as §2

**Q.** How did the log2FC [1] turn out when `OC[C@H]1O[C@@H](n2cnc3cc(Cl)c(Cl)cc32)[C@H](O)[C@@H]1O` was run?
**A.** The log2FC was 0.7.

**Q.** What about the log2FC [2] of the same compound?
**A.** Its log2FC is 0.82.

**Q.** And the log2FC [3]?
**A.** The log2FC was -0.83.

**Q.** And the log2FC [4]?
**A.** Its log2FC is 0.41.

**Q.** And the log2FC [5]?
**A.** The log2FC was 0.67.

**Q.** And the log2FC [6]?
**A.** Its log2FC is 0.67.

**Q.** What about the log2FC [7] of the same compound?
**A.** Its log2FC is 0.46.

**Q.** And the log2FC [8]?
**A.** Its log2FC is 0.39.

**Q.** What about the log2FC [9] of the same compound?
**A.** Its log2FC is -0.47.

**Q.** What about the log2FC [10] of the same compound?
**A.** Its log2FC is -0.48.

**Q.** What about the log2FC [11] of the same compound?
**A.** The log2FC was -0.77.

**Q.** What about the log2FC [12] of the same compound?
**A.** Its log2FC is -0.55.

**Q.** And the log2FC [13]?
**A.** The log2FC was 2.03.

**Q.** For `CCCc1cc(C)[nH]c(=O)c1CNC(=O)c1cc(-c2ccnc(N3CCN(C)CC3)c2)cc2c1cnn2C(C)C`, which log2FC [14] is on record?
**A.** Its log2FC is -0.47.

**Q.** What about the log2FC [15] of the same compound?
**A.** Its log2FC is 0.42.

**Q.** And the log2FC [16]?
**A.** Its log2FC is 0.56.

**Q.** What about the log2FC [17] of the same compound?
**A.** The log2FC was -0.62.

**Q.** What about the log2FC [18] of the same compound?
**A.** Its log2FC is -0.5.

**Q.** What about the log2FC [19] of the same compound?
**A.** Its log2FC is -0.09.

**Q.** What about the log2FC [20] of the same compound?
**A.** Its log2FC is 1.07.

**Q.** And the log2FC [21]?
**A.** The log2FC was 0.81.

**Q.** What about the log2FC [22] of the same compound?
**A.** Its log2FC is 0.42.

**Q.** And the log2FC [23]?
**A.** Its log2FC is -0.46.

**Q.** And the log2FC [24]?
**A.** The log2FC was -0.44.

**Q.** And the log2FC [25]?
**A.** Its log2FC is -0.48.

**Q.** What about the log2FC [26] of the same compound?
**A.** The log2FC was -0.45.

From ChEMBL document CHEMBL5674883, “The Heterochromatin Landscape in Migrating Cells and the Importance of H3K27me3 for Associated Transcriptome Alterations” (Cells, 2018)
